Measurements collected from several papers.
Protocols differ between the studies behind these lines.
Cell line: A549
Effect on: cell growth or viability

Cn1c(=O)c(NN=C2C(=O)Nc3ccc(F)cc32)nc2ccccc21 — inhibition (30 µM): 53.2%
O=C(CN1C(=O)/C(=C/c2ccco2)SC1=S)Nc1ccccc1 — inhibition (MTT; 10 µM): 39.5%
CN1C[C@H](C(=O)N[C@]2(C)O[C@@]3(O)[C@@H]4CCCN4C(=O)[C@H](Cc4ccccc4)N3C2=O)C[C@@H]2c3cccc4[nH]cc(c34)C[C@H]21 — EC50 (MTT; 72 h): 43 µM
COC(C)(C)CCC[C@](C)(O)[C@H]1CC[C@]2(C)[C@@H]1[C@H](O)C[C@@H]1[C@@]3(C)CC[C@H](O)C(C)(C)[C@@H]3CC[C@]12C — IC80 (MTT; 72 h): 35.9 µM
COc1ccc2c(c1)C(=NNc1ncnc3cc(OC)c(OC)cc13)C(=O)N2 — inhibition (10 µM): -10.4%
COc1ccc(CCNCC(O)COc2cccc(C)c2)cc1OC (stereo not shown) — viability (CCK-8; 100 µM, 72 h): < 50%
O=C(CN1C(=O)/C(=C/C2CC2)SC1=S)Nc1ccccc1 — inhibition (MTT; 10 µM): 28.9%
CCCCc1nc(Cl)c(CO)n1Cc1ccc(-c2ccccc2-c2nn[nH]n2)cc1 — EC50 (MTT; 72 h): 63 µM
COc1cccc(NC(=O)CN2C(=O)/C(=C/c3ccccc3)SC2=S)c1 — inhibition (MTT; 10 µM): 26.3%
CC/C(=C(\c1ccccc1)c1ccc(OCCN(C)C)cc1)c1ccccc1 — EC90 (ATP luminescence; 72 h): 26.1 µM
O=C1Nc2ccccc2C1=NNc1nnc(Cc2ccccc2)c2ccccc12 — inhibition (30 µM): 81.1%
O=C(CN1C(=O)/C(=C/c2ccc(F)cc2)SC1=S)Nc1ccccc1 — inhibition (MTT; 10 µM): 27.6%
O=C(/C=C/c1ccc2c(ccn2S(=O)(=O)c2ccccc2)c1)NO — GI50 (SRB; 48 h): 1 µM
COc1ccc2c(c1)C(=NNc1nnc(Cc3ccccc3)c3ccccc13)C(=O)N2 — inhibition (30 µM): 13.5%
CC1=C(C(=O)OC(C)C)C(c2cccc([N+](=O)[O-])c2)C(C(=O)OC2CN(C(c3ccccc3)c3ccccc3)C2)=C(N)N1 (stereo not shown) — viability (CCK-8; 100 µM, 72 h): < 50%
O=C(CN1C(=O)/C(=C/c2ccc(Cl)cc2Cl)SC1=S)Nc1ccccc1 — inhibition (MTT; 10 µM): 4.43%
CC(C)=CCC[C@](C)(O)[C@H]1CC[C@]2(C)[C@@H]1[C@H](O)C[C@@H]1[C@@]3(C)CC[C@H](O[C@@H]4O[C@H](CO)[C@@H](O)[C@H](O)[C@H]4O[C@@H]4O[C@H](CO)[C@@H](O)[C@H](O)[C@H]4O)C(C)(C)[C@@H]3CC[C@]12C — IC20 (MTT; 72 h): > 100 µM
COc1cccc(NC(=O)CN2C(=O)/C(=C/C3CC3)SC2=S)c1 — inhibition (MTT; 10 µM): 17.2%
COc1cccc2c1C(=O)c1c(O)c3c(c(O)c1C2=O)C[C@@](O)(C(=O)CO)C[C@@H]3O[C@H]1C[C@H](N)[C@H](O)[C@H](C)O1 — GI50 (SRB; 48 h): < 10 µg/mL
